For assay [1], the system named is Human alphaherpesvirus 1. Briefly: Antiviral activity against HSV1 infected african green monkey Vero cells at 10^-2 dilution of 5 mg/ml by plaque formation assay. In kind it is functional. The method, boiled down:
(§1)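 Compound dilutions prepared from a 5 mg/mL DMSO stock, using the maximum non-toxic dilution for Vero cells over 3 days; 0.1 mL virus (10³) mixed with 0.1 mL compound for 1 h at room temperature; mixture inoculated onto washed Vero monolayers in 12-well plates and adsorbed at 37 °C; 2× MEM/agarose overlay applied; read-out % reduction in plaque count versus untreated virus control.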

In assay [2] the test system is Candida albicans. Briefly: Antifungal activity against Candida albicans IMRU 3669 at 1 mg/ml by agar disk diffusion assay. In kind it is functional. The following applies: read-out: DIZ. A digest of the protocol:
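Fungi maintained on Czapek's Dox agar; agar well diffusion with 1 cm wells and […] of each concentration (1, 2.5, 5 mg/mL) in DMF; inhibition zone diameter measured.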
(In general: In agar diffusion tests the substance spreads into inoculated agar from a disc or well.)

Assay [3] deals with Coxsackievirus B4. Briefly: Antiviral activity against Coxsackievirus B4 infected african green monkey Vero cells at 10^-2 dilution of 5 mg/ml by plaque formation assay. It counts as functional. A digest of the protocol: as §1
The subject of assay [4] is Aspergillus niger. Briefly: Antifungal activity against Aspergillus niger IMI 31726 at 1 mg/ml by agar disk diffusion assay. The following applies: read-out: DIZ. It counts as functional.
Assay [5] has as its system Hepatovirus A. Briefly: Antiviral activity against HAV infected african green monkey Vero cells at 10^-2 dilution of 5 mg/ml by plaque formation assay. It counts as functional. The method, boiled down: as §1
In assay [6] the test system is Staphylococcus aureus. The assay can be described thus: Antibacterial activity against Staphylococcus aureus NCTC 7447 at 1 mg/ml by agar disk diffusion assay. In kind it is functional. As to conditions: read-out: DIZ.
In assay [7] the test system is Salmonella typhi. The assay can be described thus: Antibacterial activity against Salmonella typhi NCIMB 9331 at 1 mg/ml by agar disk diffusion assay. In kind it is functional, Salmonella enterica subsp. enterica serovar Typhi. The following applies: Salmonella enterica, read-out: DIZ.
Assay [8] concerns Escherichia coli. The assay can be described thus: Antibacterial activity against Escherichia coli NCTC 10416 at 1 mg/ml by agar disk diffusion assay. In kind it is functional. As to conditions: read-out: DIZ.
Assay [9] has as its system Bacillus subtilis. The assay can be described thus: Antibacterial activity against Bacillus subtilis NCTC 1040 at 1 mg/ml by agar disk diffusion assay. It counts as functional. The following applies: read-out: DIZ.

Active and inactive are the calls of the source. The rule behind the calls is not given here.

In assay [1], `O=C1C(=S)N(c2ccc(Br)cc2)C(=O)N1c1ccc2c(c1)Cc1ccccc1-2` registered an Activity of 40%. Besides, the zone of inhibition at 1000 µg/mL in assay [2] came out at 13 mm; in [4], 13 mm; in [6] it was 13 mm; in assay [7], 12 mm; in assay [8], 11 mm; in assay [9] it was 14 mm. The result in assay [3] and in [5] was inactive.

Values taken from ChEMBL document CHEMBL1155362, “Synthesis, characterization and derivatization of some novel types of mono- and bis-imidazolidineiminothiones and imidazolidineiminodithiones with antitumor, antiviral, antibacterial and antifungal activities--part I” (Eur J Med Chem, 2009).
